Activity calls are given as the source filed them. No cut-off for these calls is given here.
Legend:
MCF7 [1] = assay: Cell cycle arrest in human MCF7 cells assessed as accumulation at subG1 phase at 8 nM after 24 hrs by DAPI-staining based FACS analysis (reference value: 1.4%); assay type: functional
MDA-MB-468 [2] = assay: Cell cycle arrest in human MDA-MB-468 cells assessed as accumulation at S phase at 8 nM after 24 hrs by DAPI-staining based FACS analysis (reference value: 17%); assay type: functional
MDA-MB-468 [3] = assay: Cell cycle arrest in human MDA-MB-468 cells assessed as accumulation at subG1 phase at 8 nM after 24 hrs by DAPI-staining based FACS analysis (reference value: 0.2%); assay type: functional
MDA-MB-231 [4] = assay: Cell cycle arrest in human MDA-MB-231 cells assessed as accumulation at subG1 phase at 8 nM after 24 hrs by DAPI-staining based FACS analysis (reference value: 4.1%); assay type: functional
MDA-MB-231 [5] = assay: Cell cycle arrest in human MDA-MB-231 cells assessed as accumulation at G0/G1 phase at 8 nM after 24 hrs by DAPI-staining based FACS analysis (reference value: 70.7%); assay type: functional
MDA-MB-231 [6] = assay: Cell cycle arrest in human MDA-MB-231 cells assessed as accumulation at S phase at 8 nM after 24 hrs by DAPI-staining based FACS analysis (reference value: 9.7%); assay type: functional
Homo sapiens [7] = organism: Homo sapiens; assay: Destabilization of microtubule network in human MDA-MB-468 cells at 8 nM after 24 hrs by fluorescence microscopic analysis; assay type: cell-based
Homo sapiens [8] = organism: Homo sapiens; assay: Destabilization of microtubule network in human MDA-MB-231 cells at 8 nM after 24 hrs by fluorescence microscopic analysis; assay type: cell-based
MDA-MB-468 [9] = assay: Cell cycle arrest in human MDA-MB-468 cells assessed as accumulation at subG1 phase at 50 nM after 24 hrs by DAPI-staining based FACS analysis (reference value: 0.2%); assay type: functional
HT-29 = assay: Antiproliferative activity against human HT-29 cells after 48 hrs by SRB assay; assay type: functional, cell-based; settings: HT-29, 48 h
Summary of the method: (§1)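 SRB assay run as in the NCI screen with slight modifications. Seeding: HT-29 5.0 x 10^3, M21 3.5 x 10^3, MCF7 7.5 x 10^3 cells; cells preincubated 24 h. Drug in DMSO added at 0.75 to 1.0 x 10^5 nM for 48 h. TCA fixation, sulforhodamine B staining, absorbance 530-565 nm. At least two experiments in triplicate; runs accepted only when relative SD < 10%.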

MCF7 [10] = assay: Antiproliferative activity against human MCF7 cells after 48 hrs by SRB assay; assay type: functional, cell-based; settings: MCF7, 48 h; summary of the method: as §1
[11] = Selectivity ratio of IC50 for human HT-29 cells to IC50 for human MCF7 cells; assay type: functional
Summary of the method: (§2)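 Ratio is IC50 in reference line over IC50 in sensitive line. […] Cells in DMEM with 5% calf serum at 37 °C. At least two experiments, triplicate cultures; assay accepted when relative SD < 10%.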

[12] = Selectivity ratio of IC50 for human M21 cells to IC50 for human MCF7 cells; assay type: functional; summary of the method: as §2
Cytochrome P450 1A1 = molecular target: T1, Cytochrome P450 1A1 (Homo sapiens, UniProt P04798); assay: Prodrug activation assessed as time required for human supersomes CYP1A1-mediated 3,4,5-trimethoxyphenyl 4-(2-oxoimidazolidin-1-yl)benzenesulfonate formation after 4 hrs by HPLC-MS analysis; assay type: ADME; settings: recombinant enzyme
T1 sequence (P04798 whole entry): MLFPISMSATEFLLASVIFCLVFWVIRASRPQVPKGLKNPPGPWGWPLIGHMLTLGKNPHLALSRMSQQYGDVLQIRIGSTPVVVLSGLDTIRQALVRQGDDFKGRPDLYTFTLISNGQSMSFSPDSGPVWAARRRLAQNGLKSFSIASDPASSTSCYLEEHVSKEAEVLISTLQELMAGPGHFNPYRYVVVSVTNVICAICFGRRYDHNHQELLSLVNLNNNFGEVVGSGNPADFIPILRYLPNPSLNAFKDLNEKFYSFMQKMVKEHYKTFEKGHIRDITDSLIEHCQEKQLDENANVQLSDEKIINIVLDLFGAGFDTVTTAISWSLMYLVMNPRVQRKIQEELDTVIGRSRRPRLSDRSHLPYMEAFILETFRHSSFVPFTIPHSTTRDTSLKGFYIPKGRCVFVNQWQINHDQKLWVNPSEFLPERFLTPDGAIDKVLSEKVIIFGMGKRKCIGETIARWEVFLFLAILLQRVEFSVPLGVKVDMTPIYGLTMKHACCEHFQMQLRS

MCF7 [13] = assay: Cell cycle arrest in human MCF7 cells assessed as accumulation at G0/G1 phase at 50 nM after 24 hrs by DAPI-staining based FACS analysis (reference value: 65.5%); assay type: functional
MCF7 [14] = assay: Cell cycle arrest in human MCF7 cells assessed as accumulation at G2/M phase at 50 nM after 24 hrs by DAPI-staining based FACS analysis (reference value: 22.3%); assay type: functional
MDA-MB-231 [15] = assay: Cell cycle arrest in human MDA-MB-231 cells assessed as accumulation at subG1 phase at 50 nM after 24 hrs by DAPI-staining based FACS analysis (reference value: 4.1%); assay type: functional
MDA-MB-231 [16] = assay: Cell cycle arrest in human MDA-MB-231 cells assessed as accumulation at G0/G1 phase at 50 nM after 24 hrs by DAPI-staining based FACS analysis (reference value: 70.7%); assay type: functional
Homo sapiens [17] = organism: Homo sapiens; assay: Destabilization of microtubule network in human MDA-MB-231 cells at 50 nM after 24 hrs by fluorescence microscopic analysis; assay type: cell-based
MDA-MB-468 [18] = assay: Cytotoxicity against human MDA-MB-468 cells after 72 hrs in presence of CYP1A1 inhibitor resveratrol by SRB assay; assay type: functional, cell-based
Summary of the method: (§3)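 MDA-MB-468 cells (5.0 x 10^3/well) seeded and incubated 24 h. Drug freshly dissolved in DMSO, given at 0.75 to 1.0 x 10^5 nM, together with subtoxic CYP inhibitor, for 72 h. Cells fixed with cold 10% TCA and stained with 0.1% sulforhodamine B. Bound dye taken up in 10 mM Tris, absorbance read at 530-565 nm. At least two experiments, triplicate cultures.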

MDA-MB-468 [19] = assay: Cytotoxicity against human MDA-MB-468 cells after 72 hrs in presence of CYP1A1 inhibitor ketoconazole by SRB assay; assay type: functional, cell-based; summary of the method: as §3
MDA-MB-468 [20] = assay: Cytotoxicity against human MDA-MB-468 cells after 72 hrs in presence of CYP1A1 inhibitor tacrine by SRB assay; assay type: functional, cell-based; summary of the method: as §3
MDA-MB-468 [21] = assay: Cytotoxicity against human MDA-MB-468 cells after 72 hrs in presence of CYP inhibitor aniline by SRB assay; assay type: functional, cell-based
Summary of the method: (§4)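 MDA-MB-468 cells co-incubated for 72 h with drug plus a subtoxic concentration of a CYP inhibitor. Viability read by SRB assay: TCA fixation, sulforhodamine B staining, absorbance at 530-565 nm.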

MDA-MB-468 [22] = assay: Cytotoxicity against human MDA-MB-468 cells after 72 hrs in presence of CYP inhibitor pentachlorophenol by SRB assay; assay type: functional, cell-based; summary of the method: as §4
MDA-MB-468 [23] = assay: Cytotoxicity against human MDA-MB-468 cells after 72 hrs in presence of CYP inhibitor salicylamide by SRB assay; assay type: functional, cell-based; summary of the method: as §4
Cytochrome P450 3A4 = Cytochrome P450 3A4 (Homo sapiens, UniProt P08684); assay: Prodrug activation assessed as human supersomes CYP3A4-mediated 3,4,5-trimethoxyphenyl 4-(2-oxoimidazolidin-1-yl)benzenesulfonate formation after 4 hrs by HPLC-MS analysis; assay type: ADME; settings: recombinant enzyme
Sequence of Cytochrome P450 3A4 (P08684 whole entry): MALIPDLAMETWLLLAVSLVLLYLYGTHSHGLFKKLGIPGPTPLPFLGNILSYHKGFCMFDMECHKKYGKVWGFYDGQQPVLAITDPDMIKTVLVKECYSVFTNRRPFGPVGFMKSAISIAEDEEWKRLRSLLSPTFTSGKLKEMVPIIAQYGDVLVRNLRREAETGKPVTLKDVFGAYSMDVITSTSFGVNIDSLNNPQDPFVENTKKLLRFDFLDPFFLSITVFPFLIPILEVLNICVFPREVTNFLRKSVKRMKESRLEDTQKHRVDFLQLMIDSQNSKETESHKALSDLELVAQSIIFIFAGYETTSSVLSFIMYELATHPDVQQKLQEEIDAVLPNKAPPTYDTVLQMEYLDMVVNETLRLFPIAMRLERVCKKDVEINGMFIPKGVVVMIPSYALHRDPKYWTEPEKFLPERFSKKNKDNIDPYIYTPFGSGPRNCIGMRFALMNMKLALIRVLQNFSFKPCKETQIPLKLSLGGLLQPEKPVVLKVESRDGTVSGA

SMILES: COc1cc(OS(=O)(=O)c2ccc(N3CCNC3=O)cc2)cc(OC)c1OC
- Activity (MCF7 [1]): 35.6%
- Activity (MDA-MB-468 [2]): 13.3%
- Activity (MDA-MB-468 [3]): 1.7%
- Activity (MDA-MB-231 [4]): 6.9%
- Activity (MDA-MB-231 [5]): 7.3%
- Activity (MDA-MB-231 [6]): 8.9%
- Activity (Homo sapiens [7]): Active
- Activity (Homo sapiens [8]): inactive

SMILES: CCCCN1CCN(c2ccc(S(=O)(=O)Oc3cc(OC)c(OC)c(OC)c3)cc2)C1=O
- Activity (MDA-MB-468 [9]): 1.3%
- IC50 (HT-29): 3600 nM
- IC50 (MCF7 [10]): 10 nM
- Ratio IC50 [11]: 360
- Ratio IC50 [12]: 380
- Time (Cytochrome P450 1A1): 30 min
- Activity (MCF7 [13]): 3.7%
- Activity (MCF7 [14]): 90.2%
- Activity (MDA-MB-231 [15]): 2.1%
- Activity (MDA-MB-231 [16]): 73%
- Activity (Homo sapiens [17]): inactive
- Activity (MDA-MB-468 [18]): inactive
- Activity (MDA-MB-468 [19]): inactive
- Activity (MDA-MB-468 [20]): inactive
- Activity (MDA-MB-468 [21]): Active
- Activity (MDA-MB-468 [22]): Active
- Activity (MDA-MB-468 [23]): Active
- Drug metabolism (Cytochrome P450 3A4): Metabolite_Notdetected

Reference: ChEMBL document CHEMBL4014335, “Activation of Phenyl 4-(2-Oxo-3-alkylimidazolidin-1-yl)benzenesulfonates Prodrugs by CYP1A1 as New Antimitotics Targeting Breast Cancer Cells” (J Med Chem, 2017)
